The text below walks through data of ChEMBL document CHEMBL2434859, “Targeting botulinum A cellular toxicity: a prodrug approach” (J Med Chem, 2013).

The source made the active and inactive calls.

Data set [1] is described as follows: Half life in culture media at 10 to 100 uM by LC/MS analysis. The format is physicochemical. Conditions: for t1/2: 100 µM. The method, boiled down: (§1)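 Compound at 10–100 μM (1% DMSO) was held in PBS pH 7.4 or neurobasal medium. Aliquots were taken at timed intervals; medium samples were quenched in cold acetonitrile. A deuterated internal standard (1 μM) was added, and samples were read by LC/MS (C8, SIM) against calibration curves. Half-life came from an exponential decay fit.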

The target of data set [2] is Botulinum neurotoxin type A (Clostridium botulinum (strain Hall / ATCC 3502 / NCTC 13319 / Type A)) (UniProt P0DPI1). The data set is described as follows: Inhibition of Clostridium botulinum A Hall BoNT LC/A in human induced pluripotent stem cell-derived neurons assessed as inhibition of intracellular SNAP-25 cleavage at 25 uM after 8 hrs by Western blot analysis relative to control. It counts as cell-based. Conditions: Clostridium botulinum A str. Hall. (Immunoblotting shows a protein as a band on a membrane.)
Chain of Botulinum neurotoxin type A (Clostridium botulinum (strain Hall / ATCC 3502 / NCTC 13319 / Type A)) (P0DPI1 2-448 limits assumed): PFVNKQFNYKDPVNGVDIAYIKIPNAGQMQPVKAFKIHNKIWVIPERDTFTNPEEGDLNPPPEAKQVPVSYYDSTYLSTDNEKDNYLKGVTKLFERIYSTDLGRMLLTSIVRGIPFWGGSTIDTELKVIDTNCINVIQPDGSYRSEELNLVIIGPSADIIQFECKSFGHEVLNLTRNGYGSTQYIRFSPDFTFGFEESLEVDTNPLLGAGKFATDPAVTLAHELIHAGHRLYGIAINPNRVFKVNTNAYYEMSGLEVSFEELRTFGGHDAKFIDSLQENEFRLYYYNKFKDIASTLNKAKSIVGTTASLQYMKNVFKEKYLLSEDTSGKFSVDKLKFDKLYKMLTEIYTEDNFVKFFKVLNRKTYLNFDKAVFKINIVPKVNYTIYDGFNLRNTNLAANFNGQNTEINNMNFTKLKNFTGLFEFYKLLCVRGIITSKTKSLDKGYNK

Data set [3] shares this target. The data set is described as follows: Inhibition of Clostridium botulinum A Hall BoNT LC/A in human induced pluripotent stem cell-derived neurons assessed as inhibition of intracellular SNAP-25 cleavage after 8 hrs by Western blot analysis in presence of 0.01% Tween-80. The format is cell-based. The following applies: Clostridium botulinum A str. Hall.
The target is the same in data set [4]. The data set is described as follows: (§2) Inhibition of Clostridium botulinum A Hall BoNT LC/A in human induced pluripotent stem cell-derived neurons assessed as inhibition of intracellular SNAP-25 cleavage after 8 hrs by Western blot analysis. The format is cell-based. Conditions: Clostridium botulinum A str. Hall.
Data set [5] addresses Botulinum neurotoxin type A (Clostridium botulinum (strain Hall / ATCC 3502 / NCTC 13319 / Type A), UniProt P0DPI1). Described as §2. It counts as cell-based, Clostridium botulinum A str. Hall.
Data set [6] in a line: Half life in PBS buffer at 10 to 100 uM by LC/MS analysis. The format is physicochemical. Put shortly:
as §1

Data set [7] is described as follows: Cellular uptake in golgi apparatus of mouse Neuro2a cell assessed as release of AMC and 1-adamantylacetohydroxamic acid at 50 uM after 3 hrs by Alexa Fluor 488-conjugated wheat germ agglutinin/TOTO-3 staining-based laser scanning confocal microscopic analysis. The format is ADME.
Data set [8] can be described thus: Prodrug conversion in mouse Neuro2a cells assessed as release of AMC and 1-adamantylacetohydroxamic acid at 50 uM after 3 hrs by Alexa Fluor 488-conjugated wheat germ agglutinin/TOTO-3 staining-based laser scanning confocal microscopic analysis. It counts as ADME, cell-based. Conditions: n2a.
Data set [9] can be described thus: Cytotoxicity against human induced pluripotent stem cell-derived neurons assessed as SNAP-25 level at 25 uM after 8 hrs by Western blot analysis. The following applies: induced pluripotent stem cell-derived neuron.

Chain of Botulinum neurotoxin type A (P0DPI1 2-448 limits assumed): as above

The term inhibition denotes the percentage by which the read-out fell short of the control. As a reminder, the EC50 is the concentration giving half of the maximal effect. On to `O=C(CC12CC3CC(CC(C3)C1)C2)NOC(=O)NCc1ccccc1`, for which the t1/2 in data set [1] came out at 14.6 h; in [6] it was 17.6 h. The inhibition in [2] is 50%; in [4], “Dose-dependent effect”. Also, in data set [3], the inhibition entry is “Active”. Further, the EC50 in [5] (read-out: EC50) was 20 µM.
For the compound `O=C(CC12CC3CC(CC(C3)C1)C2)NOC(=O)NCc1ccc(F)cc1`, the t1/2 in data set [1] and in data set [6] was 11.5 h throughout. The 50% effective concentration (EC50) in data set [5] (read-out: EC50) stood at 27 µM.
For `CCNC(=O)ONC(=O)CC12CC3CC(CC(C3)C1)C2`, the t1/2 was found to be 15.1 h in data set [1] and 27.6 h in data set [6]. Further, the EC50 in data set [5] (read-out: EC50) is above 100 µM.
By half-life is commonly meant the time needed for the level to fall by half in the phase considered. Low values mean fast loss, high ones slow loss. Consider `Cc1cc(=O)oc2cc(NC(=O)ONC(=O)CC34CC5CC(CC(C5)C3)C4)ccc12`, for which the half-life at up to 100 µM in [1] (culture media) was 4.5 h. The Drug uptake result in data set [7] is “Active”. In addition, the inhibition entry in [4] was “Active”. Further, the Drug metabolism entry in data set [8] is listed as “Active”.
As for `O=C(CC12CC3CC(CC(C3)C1)C2)NOC(=O)Nc1ccc(F)cc1`, the t1/2 in [1] came to 0.62 h; in data set [6] it was 0.9 h. In addition, in [5] (read-out: EC50), the EC50 was above 100 µM.
On the same counts, the results for `COc1cc(NC(=O)ONC(=O)CC23CC4CC(CC(C4)C2)C3)cc(OC)c1` are 1.6 h, 1.2 h and above 100 µM.
On the same counts, the results for `O=C(CC12CC3CC(CC(C3)C1)C2)NOC(=O)Nc1ccccc1` are 0.76 h, 1.1 h and above 100 µM.
The like results for `COCCN(CCOC)C(=O)ONC(=O)CC12CC3CC(CC(C3)C1)C2` were, in that order, 48 h, 164 h and above 100 µM.
Regarding `CN(C)C(=O)ONC(=O)CC12CC3CC(CC(C3)C1)C2`, the results for the t1/2 in data set [1] and in data set [6] were 61 h and 149 h, respectively. Moreover, in [5] (read-out: EC50), the concentration giving a half-maximal response (EC50) was above 100 µM.
Turning to `CC(C)(C)NC(=O)ONC(=O)CC12CC3CC(CC(C3)C1)C2`, the half-maximal effective concentration (EC50) entry in data set [5] is on record as “ND(toxic)”. The compound also gave a t1/2 in [6] of 72 h.
With `CC1(C)ON=C(CC23CC4CC(CC(C4)C2)C3)O1`, the t1/2 in data set [1] came out at 10.2 h; in data set [6] it was 3.3 h. Besides, the EC50 in data set [5] (read-out: EC50) was above 100 µM.
On the same counts, the results for `COc1ccc(CNC(=O)ONC(=O)CC23CC4CC(CC(C4)C2)C3)cc1` are 11.2 h, 14 h and 42 µM.
On the same counts, the results for `O=C(CC12CC3CC(CC(C3)C1)C2)NOC(=O)N1CCOCC1` are 33 h, 48 h and 37 µM.
In the case of `O=C(CC12CC3CC(CC(C3)C1)C2)N(O)C(=O)NCc1ccccc1`, the Activity result in [9] was “Toxic”.
`COc1ccc(NC(=O)ONC(=O)CC23CC4CC(CC(C4)C2)C3)cc1`: the t1/2 stood at 0.85 h in data set [1] and 1.1 h in data set [6]. Besides, the EC50 in data set [5] (read-out: EC50) is above 100 µM.
